# Reference: ChEMBL document CHEMBL5724801, “EUbOPEN Chemogenomics Library - Multiplex” (2024)
# Several values for one entry are separate records, joined by “and”; a condition that tells them apart may be missing. Equal values may be shown once.
# Tested on: U2OS
# Assay: Multiplex assay against U2OS
# Type: toxicity, cell-based
# Details: human, 12 h, 1 µM, compound concentration 1 uM
# Procedure, shortened: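 Live cells were stained at seeding with Hoechst33342, BioTracker Green Microtubule Cytoskeleton Dye, MitoTracker Red and Annexin V Alexa Fluor 680, then imaged on a CQ1 microscope at 37°C and 5% CO2 after compound addition. CellPathfinder machine-learning gating split cells into Hoechst high-intensity objects or normal cells. Normal cells were split into healthy, pyknosed or fragmented nuclei, and pyknosed cells into mitotic or apoptotic. Tubulin, mitochondrial-mass and membrane-permeability phenotypes are per cents of healthy-nucleus cells.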
SMILES,Population Apoptotic (%),Population Fragmented Nuclei (%),Population Healthy Nuclei (%),Population Hoechst High Intensity Objects (%),Population Membrane Permeable-Phenotype (%),Population Mitochondria Different-Phenotype (%),Population Mitotic Cells (%),Population Normal (%),Population Pyknosed Nuclei (%),Population Tubulin-Different-Phenotype (%)
Cc1nn(C)c2nc(NNC(=O)Nc3cc(Cl)nc(Cl)c3)cc(C(C)C)c12,76% and 72%,23% and 14%,66% and 76%,1% and 2%,5% and 10%,3% and 7%,24% and 27%,98% and 97%,9% and 8%,2% and 7%
COc1cccc2c1c(NS(=O)(=O)c1ccc(Cl)s1)nn2Cc1cccc(CNC(=O)C(C)(C)O)c1,86% and 81%,23% and 29%,67% and 64%,3% and 6%,4% and 7%,1% and 3%,13% and 18%,96% and 93%,9% and 5%,1% and 6%
Cc1sc2c(c1C)C(c1ccc(Cl)cc1)=N[C@@H](CC(=O)NCCCCCCCCNC(=O)COc1cccc3c1C(=O)N(C1CCC(=O)NC1=O)C3=O)c1nnc(C)n1-2 (stereo partly specified),93% and 87%,,49% and 80%,11% and 0%,9% and 5%,4% and 1%,6% and 12%,88% and 99%,6% and 5%,5% and 3%
O=C(Nc1cc(-c2ccccc2)nn1-c1ccccc1F)c1ccc([N+](=O)[O-])cc1,86% and 91%,25% and 14%,66% and 78%,4% and 1%,10% and 9%,4%,13% and 8%,95% and 98%,8% and 6%,4% and 9%

# Same assay, conditions: human, 12 h, 1 µM, compound concentration 1 uM
row,SMILES,Total Cell Count
1,Cc1nn(C)c2nc(NNC(=O)Nc3cc(Cl)nc(Cl)c3)cc(C(C)C)c12,268 and 131
2,COc1cccc2c1c(NS(=O)(=O)c1ccc(Cl)s1)nn2Cc1cccc(CNC(=O)C(C)(C)O)c1,261 and 201
3,Cc1sc2c(c1C)C(c1ccc(Cl)cc1)=N[C@@H](CC(=O)NCCCCCCCCNC(=O)COc1cccc3c1C(=O)N(C1CCC(=O)NC1=O)C3=O)c1nnc(C)n1-2 (stereo partly specified),269 and 136
4,O=C(Nc1cc(-c2ccccc2)nn1-c1ccccc1F)c1ccc([N+](=O)[O-])cc1,293 and 182

# Same assay, conditions: human, 12 h, 10 µM, compound concentration 10 uM
SMILES,Population Apoptotic (%),Population Fragmented Nuclei (%),Population Healthy Nuclei (%),Population Hoechst High Intensity Objects (%),Population Membrane Permeable-Phenotype (%),Population Mitochondria Different-Phenotype (%),Population Mitotic Cells (%),Population Normal (%),Population Pyknosed Nuclei (%),Population Tubulin-Different-Phenotype (%)
Cc1nn(C)c2nc(NNC(=O)Nc3cc(Cl)nc(Cl)c3)cc(C(C)C)c12,77% and 47%,21% and 15%,56% and 63%,7% and 4%,75% and 57%,46% and 63%,22% and 52%,92% and 95%,21%,80% and 77%
COc1cccc2c1c(NS(=O)(=O)c1ccc(Cl)s1)nn2Cc1cccc(CNC(=O)C(C)(C)O)c1,76% and 83%,26% and 25%,65% and 70%,1% and 5%,6% and 8%,2% and 3%,23% and 16%,98% and 94%,8% and 4%,4% and 2%
Cc1sc2c(c1C)C(c1ccc(Cl)cc1)=N[C@@H](CC(=O)NCCCCCCCCNC(=O)COc1cccc3c1C(=O)N(C1CCC(=O)NC1=O)C3=O)c1nnc(C)n1-2 (stereo partly specified),86% and 100%,31% and 19%,55% and 75%,5% and 0%,,4% and 12%,13% and 0%,94% and 99%,13% and 4%,0% and 12%
O=C(Nc1cc(-c2ccccc2)nn1-c1ccccc1F)c1ccc([N+](=O)[O-])cc1,66% and 94%,30% and 12%,60% and 73%,3% and 0%,11%,5% and 8%,,96% and 100%,9% and 13%,7% and 6%

# Same assay, conditions: human, 12 h, 10 µM, compound concentration 10 uM
row,SMILES,Total Cell Count
1,Cc1nn(C)c2nc(NNC(=O)Nc3cc(Cl)nc(Cl)c3)cc(C(C)C)c12,222 and 104
2,COc1cccc2c1c(NS(=O)(=O)c1ccc(Cl)s1)nn2Cc1cccc(CNC(=O)C(C)(C)O)c1,264 and 140
3,Cc1sc2c(c1C)C(c1ccc(Cl)cc1)=N[C@@H](CC(=O)NCCCCCCCCNC(=O)COc1cccc3c1C(=O)N(C1CCC(=O)NC1=O)C3=O)c1nnc(C)n1-2 (stereo partly specified),233 and 117
4,O=C(Nc1cc(-c2ccccc2)nn1-c1ccccc1F)c1ccc([N+](=O)[O-])cc1,293 and 134

# Same assay, conditions: human, 24 h, 1 µM, compound concentration 1 uM
SMILES,Population Apoptotic (%),Population Fragmented Nuclei (%),Population Healthy Nuclei (%),Population Hoechst High Intensity Objects (%),Population Membrane Permeable-Phenotype (%),Population Mitochondria Different-Phenotype (%),Population Normal (%),Population Pyknosed Nuclei (%),Population Tubulin-Different-Phenotype (%),Total Cell Count
Cc1nn(C)c2nc(NNC(=O)Nc3cc(Cl)nc(Cl)c3)cc(C(C)C)c12,80% and 93%,20% and 17%,71% and 73%,0% and 2%,4% and 9%,2% and 4%,99% and 97%,8% and 9%,1% and 4%,328 and 168
COc1cccc2c1c(NS(=O)(=O)c1ccc(Cl)s1)nn2Cc1cccc(CNC(=O)C(C)(C)O)c1,96% and 90%,20% and 28%,70% and 66%,1% and 5%,5% and 8%,1% and 3%,98% and 94%,8% and 4%,3% and 6%,307 and 242
Cc1sc2c(c1C)C(c1ccc(Cl)cc1)=N[C@@H](CC(=O)NCCCCCCCCNC(=O)COc1cccc3c1C(=O)N(C1CCC(=O)NC1=O)C3=O)c1nnc(C)n1-2 (stereo partly specified),100% and 92%,,51% and 80%,11% and 2%,8% and 5%,3% and 2%,88% and 97%,6% and 7%,5% and 4%,297 and 174
O=C(Nc1cc(-c2ccccc2)nn1-c1ccccc1F)c1ccc([N+](=O)[O-])cc1,91% and 100%,24% and 15%,68% and 76%,3% and 1%,6% and 9%,4% and 5%,96% and 98%,7% and 8%,5% and 6%,342 and 226

# Same assay, conditions: human, 24 h, 1 µM, compound concentration 1 uM
row,SMILES,Population Mitotic Cells (%)
1,COc1cccc2c1c(NS(=O)(=O)c1ccc(Cl)s1)nn2Cc1cccc(CNC(=O)C(C)(C)O)c1,3% and 9%
2,Cc1sc2c(c1C)C(c1ccc(Cl)cc1)=N[C@@H](CC(=O)NCCCCCCCCNC(=O)COc1cccc3c1C(=O)N(C1CCC(=O)NC1=O)C3=O)c1nnc(C)n1-2 (stereo partly specified),0% and 7%
3,O=C(Nc1cc(-c2ccccc2)nn1-c1ccccc1F)c1ccc([N+](=O)[O-])cc1,8% and 0%

# Same assay, conditions: human, 24 h, 10 µM, compound concentration 10 uM
SMILES,Population Apoptotic (%),Population Fragmented Nuclei (%),Population Healthy Nuclei (%),Population Hoechst High Intensity Objects (%),Population Membrane Permeable-Phenotype (%),Population Mitochondria Different-Phenotype (%),Population Mitotic Cells (%),Population Normal (%),Population Pyknosed Nuclei (%),Population Tubulin-Different-Phenotype (%)
Cc1nn(C)c2nc(NNC(=O)Nc3cc(Cl)nc(Cl)c3)cc(C(C)C)c12,78% and 69%,19% and 16%,49% and 61%,5% and 2%,69% and 42%,58% and 51%,21% and 30%,94% and 97%,31% and 21%,77% and 57%
COc1cccc2c1c(NS(=O)(=O)c1ccc(Cl)s1)nn2Cc1cccc(CNC(=O)C(C)(C)O)c1,90% and 88%,25%,64% and 68%,1% and 5%,5% and 8%,3% and 4%,10% and 11%,98% and 94%,10% and 5%,2%
Cc1sc2c(c1C)C(c1ccc(Cl)cc1)=N[C@@H](CC(=O)NCCCCCCCCNC(=O)COc1cccc3c1C(=O)N(C1CCC(=O)NC1=O)C3=O)c1nnc(C)n1-2 (stereo partly specified),100%,34% and 27%,53% and 65%,8% and 0%,,5% and 9%,0%,91% and 99%,12% and 7%,
O=C(Nc1cc(-c2ccccc2)nn1-c1ccccc1F)c1ccc([N+](=O)[O-])cc1,91% and 100%,25% and 14%,64% and 76%,1% and 0%,7% and 11%,3% and 8%,8% and 0%,98% and 99%,9%,5% and 8%

# Same assay, conditions: human, 24 h, 10 µM, compound concentration 10 uM
row,SMILES,Total Cell Count
1,Cc1nn(C)c2nc(NNC(=O)Nc3cc(Cl)nc(Cl)c3)cc(C(C)C)c12,218 and 110
2,COc1cccc2c1c(NS(=O)(=O)c1ccc(Cl)s1)nn2Cc1cccc(CNC(=O)C(C)(C)O)c1,304 and 167
3,Cc1sc2c(c1C)C(c1ccc(Cl)cc1)=N[C@@H](CC(=O)NCCCCCCCCNC(=O)COc1cccc3c1C(=O)N(C1CCC(=O)NC1=O)C3=O)c1nnc(C)n1-2 (stereo partly specified),245 and 130
4,O=C(Nc1cc(-c2ccccc2)nn1-c1ccccc1F)c1ccc([N+](=O)[O-])cc1,353 and 164

# Same assay, conditions: human, 48 h, 1 µM, compound concentration 1 uM
SMILES,Population Apoptotic (%),Population Fragmented Nuclei (%),Population Healthy Nuclei (%),Population Hoechst High Intensity Objects (%),Population Membrane Permeable-Phenotype (%),Population Mitochondria Different-Phenotype (%),Population Mitotic Cells (%),Population Normal (%),Population Pyknosed Nuclei (%),Population Tubulin-Different-Phenotype (%)
Cc1nn(C)c2nc(NNC(=O)Nc3cc(Cl)nc(Cl)c3)cc(C(C)C)c12,88% and 86%,17% and 21%,75% and 65%,2% and 1%,4% and 8%,3% and 4%,11% and 13%,97% and 98%,7% and 12%,2% and 5%
COc1cccc2c1c(NS(=O)(=O)c1ccc(Cl)s1)nn2Cc1cccc(CNC(=O)C(C)(C)O)c1,95% and 74%,14% and 22%,76% and 68%,1% and 7%,4% and 5%,1% and 4%,,98% and 92%,9%,2% and 5%
Cc1sc2c(c1C)C(c1ccc(Cl)cc1)=N[C@@H](CC(=O)NCCCCCCCCNC(=O)COc1cccc3c1C(=O)N(C1CCC(=O)NC1=O)C3=O)c1nnc(C)n1-2 (stereo partly specified),91% and 90%,35% and 12%,53% and 79%,10% and 1%,6% and 4%,1%,8% and 9%,89% and 98%,10% and 7%,2% and 1%
O=C(Nc1cc(-c2ccccc2)nn1-c1ccccc1F)c1ccc([N+](=O)[O-])cc1,89% and 90%,17% and 12%,73% and 79%,2% and 1%,9% and 6%,5% and 4%,10%,97% and 98%,8%,5%

# Same assay, conditions: human, 48 h, 1 µM, compound concentration 1 uM
row,SMILES,Total Cell Count
1,Cc1nn(C)c2nc(NNC(=O)Nc3cc(Cl)nc(Cl)c3)cc(C(C)C)c12,504 and 247
2,COc1cccc2c1c(NS(=O)(=O)c1ccc(Cl)s1)nn2Cc1cccc(CNC(=O)C(C)(C)O)c1,463 and 314
3,Cc1sc2c(c1C)C(c1ccc(Cl)cc1)=N[C@@H](CC(=O)NCCCCCCCCNC(=O)COc1cccc3c1C(=O)N(C1CCC(=O)NC1=O)C3=O)c1nnc(C)n1-2 (stereo partly specified),353 and 270
4,O=C(Nc1cc(-c2ccccc2)nn1-c1ccccc1F)c1ccc([N+](=O)[O-])cc1,475 and 371

# Same assay, conditions: human, 48 h, 10 µM, compound concentration 10 uM
SMILES,Population Apoptotic (%),Population Fragmented Nuclei (%),Population Healthy Nuclei (%),Population Hoechst High Intensity Objects (%),Population Membrane Permeable-Phenotype (%),Population Mitochondria Different-Phenotype (%),Population Mitotic Cells (%),Population Normal (%),Population Pyknosed Nuclei (%),Population Tubulin-Different-Phenotype (%)
Cc1nn(C)c2nc(NNC(=O)Nc3cc(Cl)nc(Cl)c3)cc(C(C)C)c12,83% and 80%,24%,43% and 48%,9% and 6%,51%,46% and 63%,16% and 20%,90% and 93%,32% and 27%,49% and 57%
COc1cccc2c1c(NS(=O)(=O)c1ccc(Cl)s1)nn2Cc1cccc(CNC(=O)C(C)(C)O)c1,93% and 100%,20% and 22%,71%,2% and 3%,5%,2% and 3%,6% and 0%,97% and 96%,8% and 5%,3%
Cc1sc2c(c1C)C(c1ccc(Cl)cc1)=N[C@@H](CC(=O)NCCCCCCCCNC(=O)COc1cccc3c1C(=O)N(C1CCC(=O)NC1=O)C3=O)c1nnc(C)n1-2 (stereo partly specified),100%,36% and 25%,51% and 70%,7% and 2%,9% and 10%,4%,0%,92% and 97%,12% and 4%,4% and 7%
O=C(Nc1cc(-c2ccccc2)nn1-c1ccccc1F)c1ccc([N+](=O)[O-])cc1,81% and 89%,20% and 10%,67% and 76%,2%,8% and 11%,4% and 8%,18% and 10%,97%,12% and 13%,6% and 8%

# Same assay, conditions: human, 48 h, 10 µM, compound concentration 10 uM
row,SMILES,Total Cell Count
1,Cc1nn(C)c2nc(NNC(=O)Nc3cc(Cl)nc(Cl)c3)cc(C(C)C)c12,244 and 115
2,COc1cccc2c1c(NS(=O)(=O)c1ccc(Cl)s1)nn2Cc1cccc(CNC(=O)C(C)(C)O)c1,413 and 235
3,Cc1sc2c(c1C)C(c1ccc(Cl)cc1)=N[C@@H](CC(=O)NCCCCCCCCNC(=O)COc1cccc3c1C(=O)N(C1CCC(=O)NC1=O)C3=O)c1nnc(C)n1-2 (stereo partly specified),289 and 179
4,O=C(Nc1cc(-c2ccccc2)nn1-c1ccccc1F)c1ccc([N+](=O)[O-])cc1,445 and 226
